Measured values taken from paper PMC8943622 (Journal of Cerebral Blood Flow & Metabolism, 2021).
“And” between values parts separate entries of the source, which are not always exact repeats. Identical values can stand only once. Like-named read-outs stand apart in the source and are kept apart here.

Experiments:
[1] = test system: MAGL; test: [18F]T-401 PET after JW642 pretreatment; assay type: in vivo, rhesus monkey (Macaca mulatta)
[2] = biological target: T1, MAGL (Macaca mulatta, UniProt H9ESL3); test: In vivo Scatchard plot analysis of baseline [18F]T-401 PET data; design: species or system rhesus monkey
T1 sequence (H9ESL3 1-303): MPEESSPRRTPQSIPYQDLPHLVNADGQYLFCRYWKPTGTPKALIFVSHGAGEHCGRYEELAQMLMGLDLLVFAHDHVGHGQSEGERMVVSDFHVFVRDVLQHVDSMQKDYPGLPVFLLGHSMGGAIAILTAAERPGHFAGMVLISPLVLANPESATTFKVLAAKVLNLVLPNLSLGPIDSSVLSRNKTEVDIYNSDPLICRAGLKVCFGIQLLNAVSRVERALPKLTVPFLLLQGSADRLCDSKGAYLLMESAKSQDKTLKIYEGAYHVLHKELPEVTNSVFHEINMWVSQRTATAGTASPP
Summary of the method: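 Three male rhesus monkeys (5–7 kg) were given ketamine 10 mg/kg i.m., then intubated and kept on 1–2% isoflurane, with a heating pad. After a 68Ge–68Ga transmission scan, a 120 min 3D list-mode emission scan began at i.v. radioligand injection (356 ± 50 MBq, 343 ± 68 GBq/μmol). Baseline data were analysed by Scatchard plot to give KD and Bmax in representative ROIs.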

[3] = Radiometabolite analysis of [18F]T-401 in arterial plasma; assay type: in vivo, rhesus monkey; conditions: 30 min after injection; baseline and JW642 blockade
Summary of the method: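 Anaesthetised monkeys had 24 serial saphenous-artery samples taken over the 120 min scan. Plasma was separated at 15000 × g, 3 min, 4 °C. Samples from 2, 5, 10, 30, 60, 90 and 120 min went to HPLC (Atlantis T3, acetonitrile/H2O 40/60, 1.0 mL/min, 254 nm). Decay-corrected parent-to-total radioactivity came from peak areas. Blockade used i.v. test compound 0.01–0.3 mg/kg, 5 min before the radioligand, in one monkey.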

[4] = test system: MAGL; assay type: in vivo, rhesus monkey (Macaca mulatta); conditions: baseline; for VT mean: mean of three monkeys; for VT: M187

SMILES	EC50, plasma JW642 concentration inducing 50% occupancy of MAGL ([1]; Hill's plot of occupancy versus plasma concentration, monkey M187)	MAGL occupancy ([1]; JW642 0.01 mg/kg i.v., Lassen's plot)	MAGL occupancy ([1]; JW642 0.3 mg/kg i.v., Lassen's plot, 0.3 mg/kg)	Kd ([2]; FCX)	Kd ([2]; HIP)	parent fraction in arterial plasma [3]	non-displaceable distribution volume (VND) ([1]; Lassen's plot, averaged x-intercept of regression lines, monkey brain)	VND as portion of VT ([1]; pons)	VT mean ([4]; CB)	VT mean ([4]; FCX)	VT mean ([4]; HIP)	VT ([4]; OCC)	VT mean ([4]; OCC)	VT mean ([4]; Pons)	VT ([4]; STR)	VT mean ([4]; STR)	VT mean ([4]; THA)	time of peak brain uptake after injection ([4]; monkey brain)	mean VT, upper end of range ([4]; printed as striatum)
O=C(OC(C(F)(F)F)C(F)(F)F)N1CCN(Cc2cccc(Oc3ccccc3)c2)CC1 [JW642]	0.126 µg/mL and 0.1261 µg/mL	20%	94% and 93%																
Cc1ccnc([18F])c1-c1cccc(N2C[C@H](N3CCN(C(=O)c4nccs4)CC3)CC2=O)c1 [[^18F]T-401, (4R)-1-{3-[2-[^18F]fluoro-4-methylpyridin-3-yl]phenyl}-4-[4-(1,3-thiazol-2-ylcarbonyl)piperazin-1-yl]pyrrolidin-2-one]				4.18 nM	1.09 nM	approximately 30%	0.69 mL/cm^3	14.6%	7.17 mL/cm^3	11.7 mL/cm^3	5.95 mL/cm^3	11.89 mL/cm^3	9.96 mL/cm^3	4.73 mL/cm^3	12.51 mL/cm^3	9.05 mL/cm^3	6.36 mL/cm^3	5 to 15 min	11.7 mL/cm^3
